# From ChEMBL document CHEMBL3352311, “Discovery of novel 3-benzylquinazolin-4(3H)-ones as potent vasodilative agents” (Bioorg Med Chem Lett, 2014)
# Calls of active or inactive are those of the source. The rule behind the calls is not given here.
# Tests used:
# [1] = Vasodilative activity in isolated Sprague-Dawley rat mesenteric arterial ring assessed as reduction in KCl-induced contraction by wire myograph method; type: functional; conditions: Mesenteric artery
# In short: (§1)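 Isolated rat mesenteric arterial rings were precontracted with 60 mM KCl MOPS solution and then exposed to the compound. Relaxation was expressed as pEC50 and Emax (%), given as mean ± deviation. DMSO served as vehicle control and nitrendipine as reference.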
# [2] = Vasodilative activity in isolated Sprague-Dawley rat mesenteric arterial ring assessed as reduction in KCl-induced contraction by wire myograph method relative to control; type: functional; conditions: Mesenteric artery; in short: as §1
# Rattus norvegicus [3] = assay: Antihypertensive activity in spontaneously hypertensive rat assessed as reduction in diastolic blood pressure at 0.5 mg/kg, po measured after 1 hr; type: functional, Artery
# In short: (§2)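 Oral dosing in spontaneously hypertensive rats, n = 8 per group. Vehicle was NMP/PEG400/H2O 1:7:2 at 5 ml/kg, and vehicle alone served as control. DBP and SBP (mmHg) were recorded before dosing (0 h) and 1 h after. The reported value is the reduction from the 0 h reading. Doses tested ranged from 0.5 to 8.0 mg/kg, with nitrendipine 2.0 mg/kg as positive drug.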
# Rattus norvegicus [4] = assay: Antihypertensive activity in spontaneously hypertensive rat assessed as reduction in diastolic blood pressure at 4 mg/kg, po measured after 0.5 hrs; type: functional, Artery
# In short: (§3)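 Time course in spontaneously hypertensive rats given 4.0 mg/kg orally in NMP/PEG400/H2O 1:7:2 vehicle (5 ml/kg). A vehicle-only group was included. DBP and SBP were followed at successive times after dosing, and the reduction from the pre-dose blood pressure was reported.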
# Rattus norvegicus [5] = assay: Antihypertensive activity in spontaneously hypertensive rat assessed as reduction in diastolic blood pressure at 4 mg/kg, po measured after 8 hrs; type: functional, Artery; in short: as §3
# Rattus norvegicus [6] = assay: Antihypertensive activity in spontaneously hypertensive rat assessed as reduction in systolic blood pressure at 4 mg/kg, po measured after 1 hr; type: functional, Artery; in short: as §2
# Rattus norvegicus [7] = assay: Antihypertensive activity in spontaneously hypertensive rat assessed as reduction in diastolic blood pressure at 4 mg/kg, po measured after 2 hrs; type: functional, Artery; in short: as §3
# Rattus norvegicus [8] = assay: Antihypertensive activity in spontaneously hypertensive rat assessed as reduction in diastolic blood pressure at 1 mg/kg, po measured after 1 hr; type: functional, Artery; in short: as §2
# Rattus norvegicus [9] = assay: Antihypertensive activity in spontaneously hypertensive rat assessed as reduction in diastolic blood pressure at 4 mg/kg, po measured after 6 hrs; type: functional, Artery; in short: as §3
# Rattus norvegicus [10] = assay: Antihypertensive activity in spontaneously hypertensive rat assessed as reduction in systolic blood pressure at 0.5 mg/kg, po measured after 1 hr; type: functional, Artery; in short: as §2
# Rattus norvegicus [11] = assay: Antihypertensive activity in spontaneously hypertensive rat assessed as reduction in systolic blood pressure at 4 mg/kg, po measured after 8 hrs; type: functional, Artery; in short: as §3
# Rattus norvegicus [12] = assay: Antihypertensive activity in spontaneously hypertensive rat assessed as reduction in systolic blood pressure at 4 mg/kg, po measured after 4 hrs; type: functional, Artery; in short: as §3
# Rattus norvegicus [13] = assay: Antihypertensive activity in spontaneously hypertensive rat assessed as reduction in systolic blood pressure at 1 mg/kg, po measured after 1 hr; type: functional, Artery; in short: as §2
# Rattus norvegicus [14] = assay: Antihypertensive activity in spontaneously hypertensive rat assessed as reduction in diastolic blood pressure at 4 mg/kg, po measured after 4 hrs; type: functional, Artery; in short: as §3
# Rattus norvegicus [15] = assay: Antihypertensive activity in spontaneously hypertensive rat assessed as reduction in diastolic blood pressure at 2 mg/kg, po measured after 1 hr; type: functional, Artery; in short: as §2
# Rattus norvegicus [16] = assay: Antihypertensive activity in spontaneously hypertensive rat assessed as reduction in systolic blood pressure at 8 mg/kg, po measured after 1 hr; type: functional, Artery; in short: as §2
# Rattus norvegicus [17] = assay: Antihypertensive activity in spontaneously hypertensive rat assessed as reduction in systolic blood pressure at 4 mg/kg, po measured after 6 hrs; type: functional, Artery; in short: as §3
# Rattus norvegicus [18] = assay: Antihypertensive activity in spontaneously hypertensive rat assessed as reduction in diastolic blood pressure at 8 mg/kg, po measured after 1 hr; type: functional, Artery; in short: as §2
# [19] = Vasodilative activity in isolated Sprague-Dawley rat mesenteric arterial ring assessed as reduction in phenylephrine-induced contraction at 1 to 10 uM pre-incubated for 30 mins before phenylephrine addition by wire myograph method; type: functional; conditions: Mesenteric artery
# In short: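 Rat mesenteric artery segments were pretreated with compound at 10^-5 M or 10^-6 M for 30 min. Contraction induced by phenylephrine was then recorded.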
# Rattus norvegicus [20] = assay: Antihypertensive activity in spontaneously hypertensive rat assessed as reduction in systolic blood pressure at 2 mg/kg, po measured after 1 hr; type: functional, Artery; in short: as §2
# Rattus norvegicus [21] = assay: Antihypertensive activity in orally dosed spontaneously hypertensive rat assessed as reduction in systolic blood pressure; type: functional, organism-based; conditions: Artery; in short: as §2
# Rattus norvegicus [22] = assay: Antihypertensive activity in spontaneously hypertensive rat assessed as reduction in systolic blood pressure at 4 mg/kg, po measured after 2 hrs; type: functional, Artery; in short: as §3
# Rattus norvegicus [23] = assay: Antihypertensive activity in spontaneously hypertensive rat assessed as reduction in systolic blood pressure at 4 mg/kg, po measured after 0.5 hrs; type: functional, Artery; in short: as §3
# Rattus norvegicus [24] = assay: Antihypertensive activity in spontaneously hypertensive rat assessed as reduction in diastolic blood pressure at 4 mg/kg, po measured after 1 hr; type: functional, Artery; in short: as §2
# Rattus norvegicus [25] = assay: Antihypertensive activity in orally dosed spontaneously hypertensive rat assessed as reduction in diastolic blood pressure; type: functional, organism-based; conditions: Artery; in short: as §2
compound,measurement,setting,value
COc1cc2ncn(Cc3ccc(OCc4ccc(F)cc4)cc3)c(=O)c2cc1OC,EC50,[1],100 µM
same,Emax,[2],50.3%
COc1cc2ncn(Cc3ccc(OCc4ccncc4)c(OC)c3)c(=O)c2cc1OC,EC50,[1],20 µM
same,Emax,[2],93.5%
COc1cc2ncn(Cc3ccc(OCc4ccc(F)cc4)c(OC)c3)c(=O)c2cc1OC,EC50,[1],0.251 µM
same,Activity,Rattus norvegicus [3],9 mmHg
same,Activity,Rattus norvegicus [4],20 mmHg
same,Activity,Rattus norvegicus [5],0 mmHg
same,Activity,Rattus norvegicus [6],60 mmHg
same,Activity,Rattus norvegicus [7],23 mmHg
same,Activity,Rattus norvegicus [8],15 mmHg
same,Activity,Rattus norvegicus [9],10 mmHg
same,Activity,Rattus norvegicus [10],12 mmHg
same,Activity,Rattus norvegicus [11],2 mmHg
same,Activity,Rattus norvegicus [12],36 mmHg
same,Activity,Rattus norvegicus [13],28 mmHg
same,Activity,Rattus norvegicus [14],17 mmHg
same,Activity,Rattus norvegicus [15],18 mmHg
same,Activity,Rattus norvegicus [16],64 mmHg
same,Emax,[2],103%
same,Activity,Rattus norvegicus [17],21 mmHg
same,Activity,Rattus norvegicus [18],43 mmHg
same,Activity,[19],Active
same,Activity,Rattus norvegicus [20],41 mmHg
same,Activity,Rattus norvegicus [21],Dose-dependent effect
same,Activity,Rattus norvegicus [22],42 mmHg
same,Activity,Rattus norvegicus [23],46 mmHg
same,Activity,Rattus norvegicus [24],34 mmHg
same,Activity,Rattus norvegicus [25],Dose-dependent effect
O=c1c2ccc(F)cc2ncn1Cc1ccc(F)cc1,EC50,[1],100 µM
same,Emax,[2],78.3%
COc1ccc(Cn2cnc3cc(F)ccc3c2=O)cc1,EC50,[1],79.4 µM
same,Emax,[2],87.7%
COc1cc2ncn(Cc3ccc([N+](=O)[O-])cc3)c(=O)c2cc1OC,EC50,[1],63.1 µM
same,Emax,[2],86.2%
COc1cc2ncn(Cc3ccc(OC)c(OCc4ccccc4)c3)c(=O)c2cc1OC,EC50,[1],31.6 µM
same,Emax,[2],95%
COc1cc2ncn(Cc3cc(OC)c(OC)c(OC)c3)c(=O)c2cc1OC,EC50,[1],0.501 µM
same,Emax,[2],104%
COc1cc2ncn(Cc3ccccc3Cl)c(=O)c2cc1OC,EC50,[1],39.8 µM
same,Emax,[2],98.3%
COc1cc2ncn(Cc3ccc(OCc4ccccc4)c(OC)c3)c(=O)c2cc1OC,EC50,[1],0.398 µM
same,Activity,Rattus norvegicus [6],48 mmHg
same,Emax,[2],103%
same,Activity,[19],Active
same,Activity,Rattus norvegicus [24],19 mmHg
COc1cc2ncn(Cc3ccc(OCc4ccc(Cl)cc4Cl)c(OC)c3)c(=O)c2cc1OC,EC50,[1],12.6 µM
same,Emax,[2],97.8%
COc1cc2ncn(Cc3ccc(F)cc3)c(=O)c2cc1OC,EC50,[1],25.1 µM
same,Emax,[2],97.8%
O=c1c2cc(Br)ccc2ncn1Cc1ccc(F)cc1,EC50,[1],50.1 µM
same,Emax,[2],96.4%
COc1cc2ncn(Cc3ccc(OCc4cccc(F)c4)c(OC)c3)c(=O)c2cc1OC,EC50,[1],1 µM
same,Emax,[2],99.6%
COc1ccc(Cn2cnc3cc(OC)c(OC)cc3c2=O)cc1,EC50,[1],25.1 µM
same,Emax,[2],100%
COc1cc2ncn(Cc3ccc(OCc4cccnc4)c(OC)c3)c(=O)c2cc1OC,EC50,[1],0.631 µM
same,Emax,[2],98.4%
COc1cc2ncn(Cc3ccccc3)c(=O)c2cc1OC,EC50,[1],39.8 µM
same,Emax,[2],98.2%
COc1ccc(-n2cnc3cc(OC)c(OC)cc3c2=O)cc1,EC50,[1],63.1 µM
same,Emax,[2],96.3%
COc1cc2ncn(Cc3ccccc3C)c(=O)c2cc1OC,EC50,[1],31.6 µM
same,Emax,[2],97.3%
O=c1c2ccc(Cl)cc2ncn1Cc1ccc(F)cc1,EC50,[1],63.1 µM
same,Emax,[2],101%
COc1cc2ncn(Cc3ccc(OCc4ccc(F)cc4)c(F)c3)c(=O)c2cc1OC,EC50,[1],7.94 µM
same,Emax,[2],99.1%
COc1cc(Cn2cnc3cc(OC)c(OC)cc3c2=O)ccc1O,EC50,[1],31.6 µM
same,Emax,[2],87.6%
COc1cc2ncn(Cc3ccc(OCc4ccc(F)cc4)c(Cl)c3)c(=O)c2cc1OC,EC50,[1],10 µM
same,Emax,[2],98.9%
COc1cc2ncn(Cc3ccc(C#N)cc3)c(=O)c2cc1OC,EC50,[1],50.1 µM
same,Emax,[2],85.6%
COc1ccc(Cn2cnc3cc(Cl)ccc3c2=O)cc1,EC50,[1],50.1 µM
same,Emax,[2],97%
COc1ccc(Cn2cnc3cc4c(cc3c2=O)OCO4)cc1,EC50,[1],20 µM
same,Emax,[2],101%
COc1ccc(COc2ccc(Cn3cnc4cc(OC)c(OC)cc4c3=O)cc2OC)cc1OC,EC50,[1],3.16 µM
same,Emax,[2],99.7%
CCOC(=O)C1=C(C)NC(C)=C(C(=O)OC)C1c1cccc([N+](=O)[O-])c1 (stereo unspecified) [NITRENDIPINE],EC50,[1],0.00398 µM
same,Activity,Rattus norvegicus [15],30 mmHg
same,Emax,[2],104%
same,Activity,Rattus norvegicus [20],51 mmHg
COc1cc2ncn(Cc3ccc4c(c3)OCO4)c(=O)c2cc1OC,EC50,[1],7.94 µM
same,Emax,[2],98.6%
